Experimental data as given in ChEMBL document CHEMBL4371064, “Erythrofordins D and E, two new cassaine-type diterpenes from Erythrophleum suaveolens” (2019).

Columns and labels:
Format in all cases: functional
[1] = test system: OVCAR-5; assay: Growth inhibition of human OVCAR5 cells incubated for 48 hrs by sulforhodamine B assay; conditions: OVCAR-5, 48 h
In short: (§1)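 Run in the NCI-60 human tumour cell line panel with dose-response testing. GI50 was determined for each cell line from its dose-response data.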

[2] = test system: SNB-19; assay: Growth inhibition of human SNB19 cells incubated for 48 hrs by sulforhodamine B assay; conditions: SNB-19, 48 h; in short: as §1
[3] = test system: DU-145; assay: Growth inhibition of human DU145 cells incubated for 48 hrs by sulforhodamine B assay; conditions: DU-145, 48 h; in short: as §1
[4] = test system: OVCAR-3; assay: Growth inhibition of human OVCAR3 cells incubated for 48 hrs by sulforhodamine B assay; conditions: OVCAR-3, 48 h; in short: as §1
[5] = test system: SF-295; assay: Growth inhibition of human SF295 cells incubated for 48 hrs by sulforhodamine B assay; conditions: SF-295, 48 h; in short: as §1
[6] = test system: K562; assay: Growth inhibition of human K562 cells incubated for 48 hrs by sulforhodamine B assay; conditions: K562, 48 h; in short: as §1
[7] = test system: UACC-62; assay: Growth inhibition of human UACC62 cells incubated for 48 hrs by sulforhodamine B assay; conditions: UACC-62, 48 h
In short: (§2)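 Tested in the NCI 60-human-tumour-cell-line screen using the five-dose format. GI₅₀ was derived from each cell line's dose-response. TGI and LC₅₀ were derived from the same dose-response data.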

[8] = test system: SN12C; assay: Growth inhibition of human SN12C cells incubated for 48 hrs by sulforhodamine B assay; in short: as §1
[9] = test system: MCF7; assay: Growth inhibition of human MCF7 cells incubated for 48 hrs by sulforhodamine B assay; conditions: MCF7, 48 h; in short: as §1
[10] = test system: NCI-H522; assay: Growth inhibition of human NCI-H522 cells incubated for 48 hrs by sulforhodamine B assay; conditions: NCI-H522, 48 h; in short: as §1
[11] = test system: UO-31; assay: Growth inhibition of human UO31 cells incubated for 48 hrs by sulforhodamine B assay; conditions: UO-31, 48 h; in short: as §2
[12] = test system: HT-29; assay: Growth inhibition of human HT-29 cells incubated for 48 hrs by sulforhodamine B assay; conditions: HT-29, 48 h; in short: as §1
[13] = test system: HOP-92; assay: Growth inhibition of human HOP92 cells incubated for 48 hrs by sulforhodamine B assay; conditions: HOP-92, 48 h; in short: as §1
[14] = test system: MDA-MB-468; assay: Growth inhibition of human MDA-MB-468 cells incubated for 48 hrs by sulforhodamine B assay; conditions: MDA-MB-468, 48 h; in short: as §1
[15] = test system: MOLT-4; assay: Growth inhibition of human MOLT4 cells incubated for 48 hrs by sulforhodamine B assay; conditions: MOLT-4, 48 h; in short: as §1
[16] = test system: CCRF-CEM; assay: Growth inhibition of human CCRF-CEM cells incubated for 48 hrs by sulforhodamine B assay; in short: as §1
[17] = test system: PC-3; assay: Growth inhibition of human PC3 cells incubated for 48 hrs by sulforhodamine B assay; conditions: PC-3, 48 h; in short: as §1
[18] = test system: SW-620; assay: Growth inhibition of human SW620 cells incubated for 48 hrs by sulforhodamine B assay; conditions: SW-620, 48 h; in short: as §2
[19] = test system: M14; assay: Growth inhibition of human M14 cells incubated for 48 hrs by sulforhodamine B assay; conditions: M14, 48 h; in short: as §1
[20] = test system: COLO 205; assay: Growth inhibition of human COLO205 cells incubated for 48 hrs by sulforhodamine B assay; conditions: COLO 205, 48 h; in short: as §1
[21] = test system: SNB-75; assay: Growth inhibition of human SNB75 cells incubated for 48 hrs by sulforhodamine B assay; conditions: SNB-75, 48 h; in short: as §1
[22] = test system: RXF 393; assay: Growth inhibition of human RXF393 cells incubated for 48 hrs by sulforhodamine B assay; conditions: RXF 393, 48 h; in short: as §1
[23] = test system: NCI/ADR-RES; assay: Growth inhibition of human NCI/ADR-RES cells incubated for 48 hrs by sulforhodamine B assay; in short: as §1
[24] = test system: NCI-H460; assay: Growth inhibition of human NCI-H460 cells incubated for 48 hrs by sulforhodamine B assay; conditions: NCI-H460, 48 h; in short: as §1
[25] = test system: NCI-H322M; assay: Growth inhibition of human NCI-H322M cells incubated for 48 hrs by sulforhodamine B assay; in short: as §1
[26] = test system: HL-60(TB); assay: Growth inhibition of human HL-60(TB) cells incubated for 48 hrs by sulforhodamine B assay; conditions: HL-60, 48 h
In short: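 Run within the NCI-60 human tumour cell line panel as a dose-response screen. For each cell line the readouts are GI50, TGI and LC50. Per-line log values also feed a mean-graph analysis, in which the arithmetic mean of the log values across all lines is subtracted from each line's log value.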

[27] = test system: T47D; assay: Growth inhibition of human T47D cells incubated for 48 hrs by sulforhodamine B assay; in short: as §2
[28] = test system: MDA-MB-435; assay: Growth inhibition of human MDA-MB-435 cells incubated for 48 hrs by sulforhodamine B assay; conditions: MDA-MB-435, 48 h; in short: as §1
[29] = test system: HOP-62; assay: Growth inhibition of human HOP62 cells incubated for 48 hrs by sulforhodamine B assay; conditions: HOP-62, 48 h; in short: as §1
[30] = test system: BT-549; assay: Growth inhibition of human BT549 cells incubated for 48 hrs by sulforhodamine B assay; conditions: BT-549, 48 h; in short: as §1
[31] = read-out: pLC50 (the source's name) (converted)

SMILES: COC(=O)/C=C1\CC[C@H]2[C@@H](CC(=O)[C@H]3C(C)(C)C(=O)CC[C@]23C)[C@H]1C
- GI50 [1]: 776 nM
- LC50 [1]: 21400 nM
- TGI ([1]; read-out: pTGI (converted)): 2340 nM
- GI50 [2]: 1200 nM
- LC50 [2]: 12900 nM
- TGI ([2]; read-out: pTGI (converted)): 4470 nM
- GI50 [3]: 575 nM
- LC50 (concentration killing 50% of cells) [3]: 1950 nM
- TGI ([3]; read-out: pTGI (converted)): 1050 nM
- GI50 [4]: 661 nM
- LC50 [4]: 2510 nM
- TGI ([4]; read-out: pTGI (converted)): 1290 nM
- GI50 [5]: 741 nM
- LC50 [5]: 6030 nM
- TGI ([5]; read-out: pTGI (converted)): 1740 nM
- GI50 [6]: 1150 nM
- LC50 [6]: > 34700 nM
- TGI ([6]; read-out: pTGI (converted)): 5370 nM
- GI50 [7]: 832 nM
- LC50 [7]: 11500 nM
- TGI ([7]; read-out: pTGI (converted)): 2290 nM
- GI50 [8]: 513 nM
- LC50 [8]: > 34700 nM
- TGI ([8]; read-out: pTGI (converted)): 1860 nM
- GI50 [9]: 955 nM
- CC50 [9, 31]: > 34700 nM
- TGI ([9]; read-out: pTGI): > 34700 nM
- GI50 [10]: 166 nM
- LC50 [10]: > 34700 nM
- TGI ([10]; read-out: pTGI (converted)): 977 nM
- GI50 [11]: 550 nM
- LC50 [11]: 2240 nM
- TGI ([11]; read-out: pTGI (converted)): 1100 nM
- GI50 [12]: 955 nM
- CC50 [12, 31]: 12900 nM
- TGI ([12]; read-out: pTGI (converted)): 2450 nM
- GI50 [13]: 1000 nM
- LC50 [13]: > 34700 nM
- TGI ([13]; read-out: pTGI (converted)): 3470 nM
- GI50 [14]: 1700 nM
- CC50 [14, 31]: > 34700 nM
- TGI ([14]; read-out: pTGI (converted)): 12300 nM
- GI50 [15]: 195 nM
- LC50 [15]: > 34700 nM
- TGI ([15]; read-out: pTGI (converted)): 1150 nM
- GI50 [16]: 708 nM
- LC50 [16]: > 34700 nM
- TGI ([16]; read-out: pTGI (converted)): 2290 nM
- GI50 [17]: 933 nM
- CC50 [17, 31]: > 34700 nM
- TGI ([17]; read-out: pTGI (converted)): 2750 nM
- GI50 [18]: 708 nM
- LC50 [18]: 9120 nM
- TGI ([18]; read-out: pTGI (converted)): 1700 nM
- GI50 [19]: 1150 nM
- LC50 [19]: 20000 nM
- TGI ([19]; read-out: pTGI (converted)): 4270 nM
- GI50 [20]: 1230 nM
- LC50 [20]: > 34700 nM
- TGI ([20]; read-out: pTGI (converted)): 5370 nM
- GI50 [21]: 550 nM
- LC50 (concentration killing 50% of cells) [21]: 2630 nM
- TGI ([21]; read-out: pTGI (converted)): 1200 nM
- GI50 [22]: 776 nM
- CC50 [22, 31]: > 34700 nM
- TGI ([22]; read-out: pTGI (converted)): 2570 nM
- GI50 [23]: 741 nM
- CC50 [23, 31]: > 34700 nM
- TGI ([23]; read-out: pTGI (converted)): 1910 nM
- GI50 [24]: 170 nM
- LC50 [24]: 2140 nM
- TGI ([24]; read-out: pTGI (converted)): 661 nM
- GI50 [25]: 813 nM
- LC50 [25]: 27500 nM
- TGI ([25]; read-out: pTGI (converted)): 2510 nM
- GI50 [26]: 977 nM
- LC50 [26]: > 34700 nM
- TGI ([26]; read-out: pTGI (converted)): 2750 nM
- GI50 [27]: 1000 nM
- LC50 [27]: > 34700 nM
- TGI ([27]; read-out: pTGI (converted)): 2950 nM
- GI50 [28]: 1070 nM
- LC50 [28]: 20400 nM
- TGI ([28]; read-out: pTGI (converted)): 3800 nM
- GI50 [29]: 550 nM
- CC50 [29, 31]: 2630 nM
- TGI ([29]; read-out: pTGI (converted)): 1200 nM
- GI50 [30]: 676 nM
- LC50 [30]: 5130 nM
- TGI ([30]; read-out: pTGI (converted)): 1660 nM
